# In ChEMBL document CHEMBL4261643, “Reducing the Lipophilicity of Perfluoroalkyl Groups by CF2-F/CF2-Me or CF3/CH3 Exchange” (J Med Chem, 2018):
# Tests used:
# [1] = Partition coefficient, log D of the compound at pH 7.4 after 30 mins by shake-flask method; assay type: physicochemical; conditions: octanol/water
# Outline: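 Octanol/pH 7.4 buffer shake-flask: compound in buffer plus octanol, shaken 30 min, then centrifuged. The aqueous layer was quantified by LC-UV against the solution before octanol addition to give D7.4. Runs were pools of 10 compounds including three QC compounds (cyclobenzaprine, nicardipine, caffeine).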
# [2] = Aqueous solubility of the compound in phosphate buffer at pH 7.4 after 24 hrs by shake-flask method; assay type: physicochemical
# Outline: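 Dried compound equilibrated in aqueous phosphate buffer, pH 7.4, for 24 h at 25 °C. The dissolved portion was separated from the remaining solid and quantified by UPLC/MS/MS. QC samples were included in each run.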
# [3] = Fraction unbound in 10% human plasma after 18 hrs by LC-MS/MS analysis; assay type: ADME, cell-free
# Outline: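 Compound from DMSO stock was dialysed against buffer in 10% human plasma on a RED device for 18 h. Plasma and buffer samples were quantified by LC-MS/MS against a 7-point calibration curve in plasma. Samples were generally run in singlicate, in pools of up to 10 compounds. Propranolol, metoprolol and warfarin served as reference compounds in each run.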
# hERG (KCNH2) = hERG (KCNH2) (Homo sapiens, UniProt Q12809); test: Inhibition of human ERG at 10 uM relative to cisapride
# Chain of hERG (KCNH2) (Q12809 whole entry): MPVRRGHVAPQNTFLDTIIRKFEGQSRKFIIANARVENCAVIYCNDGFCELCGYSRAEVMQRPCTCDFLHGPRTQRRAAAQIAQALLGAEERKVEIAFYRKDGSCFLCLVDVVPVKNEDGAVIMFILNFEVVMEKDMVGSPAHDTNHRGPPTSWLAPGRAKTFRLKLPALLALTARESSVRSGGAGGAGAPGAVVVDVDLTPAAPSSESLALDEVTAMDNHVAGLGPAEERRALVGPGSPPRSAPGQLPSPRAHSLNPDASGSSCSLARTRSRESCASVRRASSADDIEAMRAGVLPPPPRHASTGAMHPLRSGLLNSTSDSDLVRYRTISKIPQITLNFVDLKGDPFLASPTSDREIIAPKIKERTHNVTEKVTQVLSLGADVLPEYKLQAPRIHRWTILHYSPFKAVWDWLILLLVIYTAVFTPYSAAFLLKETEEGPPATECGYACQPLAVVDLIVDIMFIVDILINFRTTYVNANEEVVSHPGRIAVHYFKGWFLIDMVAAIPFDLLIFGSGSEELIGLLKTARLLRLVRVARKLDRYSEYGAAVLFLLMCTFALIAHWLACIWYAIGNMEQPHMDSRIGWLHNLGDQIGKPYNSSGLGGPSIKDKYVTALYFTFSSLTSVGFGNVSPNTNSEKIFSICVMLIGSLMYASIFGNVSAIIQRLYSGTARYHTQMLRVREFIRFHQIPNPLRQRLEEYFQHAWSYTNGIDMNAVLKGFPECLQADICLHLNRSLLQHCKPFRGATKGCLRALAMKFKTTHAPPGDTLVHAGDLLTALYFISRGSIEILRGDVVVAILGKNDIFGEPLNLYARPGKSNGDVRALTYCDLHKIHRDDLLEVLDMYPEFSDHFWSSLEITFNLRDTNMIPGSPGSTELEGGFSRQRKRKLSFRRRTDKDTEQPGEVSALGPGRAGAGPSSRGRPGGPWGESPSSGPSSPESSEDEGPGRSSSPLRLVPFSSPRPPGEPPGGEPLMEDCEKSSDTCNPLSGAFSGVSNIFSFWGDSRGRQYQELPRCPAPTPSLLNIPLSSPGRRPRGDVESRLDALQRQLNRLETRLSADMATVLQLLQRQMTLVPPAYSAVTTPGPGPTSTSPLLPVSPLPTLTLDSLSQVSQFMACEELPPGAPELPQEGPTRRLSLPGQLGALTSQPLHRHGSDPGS
# [4] = Intrinsic clearance in Han Wistar rat hepatocytes assessed as per million cells preincubated in presence of NADPH for 30 mins and measured up to 120 mins by LC-MS/MS analysis; assay type: ADME, cell-based, Hepatocyte; conditions: read-out: CLH
# Outline: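 Cryopreserved Han Wistar rat hepatocytes at 1x10^6 cells/mL were incubated with compound from DMSO stock at 37 °C. Samples were taken at 0.5, 5, 15, 20, 30, 45, 60, 80, 100 and 120 min and quenched with cold acetonitrile. After centrifugation at 4 °C, substrate disappearance was followed by LC-MS/MS. Clint is expressed in µL/min/10^6 cells.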
# [5] = Intrinsic clearance in human liver microsomes preincubated in presence of NADPH for 30 mins and measured up to 30 mins by LC-MS/MS analysis; assay type: ADME, microsome; conditions: read-out: CLH
# Outline: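 Compound from DMSO stock was incubated with human liver microsomes plus NADPH at 37 °C. Aliquots taken at 0.7, 5.8, 11.6, 17.2, 22.7 and 30 min were quenched with cold acetonitrile and centrifuged at 4 °C. Substrate loss was measured by LC-MS/MS, and Clint is given in µL/min/mg. Six isoform-specific P450/FMO marker substrates were included in each run.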
logD at 0.5 h [1],solubility thermodynamic at 24 h [2],fraction unbound at 18 h [3],hepatocyte CLint [4],microsomal CLint [5],Structure (SMILES),inhibition at 10 µM (hERG (KCNH2))
2.2,946 µM,0.25,64 µL/min/1e6 cells,9 µL/min/mg,CN(C)C(=O)CNCCc1cccc(OCC(F)(F)C(F)(F)C(C)(F)F)c1.Cl,63%
1.1,960 µM,0.62,34 µL/min/1e6 cells,7 µL/min/mg,CN(C)C(=O)CNCCc1cccc(OCCC(C)(F)F)c1.Cl,35%
1.7,1000 µM,0.49,38 µL/min/1e6 cells,7 µL/min/mg,CN(C)C(=O)CNCCc1cccc(OCCCC(C)(F)F)c1.Cl,45%
2.3,779 µM,0.23,91 µL/min/1e6 cells,29 µL/min/mg,CCCCCOc1cccc(CCNCC(=O)N(C)C)c1.Cl,70%

# Second part, the molecule before the results:
Structure (SMILES),logD at 0.5 h [1],solubility thermodynamic at 24 h [2],fraction unbound at 18 h [3],hepatocyte CLint [4],microsomal CLint [5],inhibition at 10 µM (hERG (KCNH2))
CN(C)C(=O)CNCCc1cccc(OCC(F)(F)C(C)(F)F)c1.Cl,1.6,929 µM,0.51,32 µL/min/1e6 cells,10 µL/min/mg,41%
CN(C)C(=O)CNCCc1cccc(OCC(F)(F)C(F)(F)C(F)(F)C(F)(F)F)c1.Cl,–,955 µM,–,–,–,–
CCCCOc1cccc(CCNCC(=O)N(C)C)c1.Cl,1.8,782 µM,0.45,82 µL/min/1e6 cells,13 µL/min/mg,31%
CN(C)C(=O)CNCCc1cccc(OCC(F)(F)C(F)(F)C(F)(F)F)c1.Cl,2.5,952 µM,0.2,20 µL/min/1e6 cells,8 µL/min/mg,57%
